Each block holds one compound with its values, some of them ahead of it.
What was measured:
[1] = system: Stomach; assay: Biodistribution in ddY mouse stomach at 13.2 to 20.6 kBq, iv measured per organ at 60 mins by gamma counting analysis; format: ADME, organism-based; details: in vivo, 1 h
Method in brief: (§1)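 Male ddY mice, 5 weeks old, were injected in the tail vein with the 125I tracer (13.2–20.6 kBq) in 100 µL saline containing ethanol. Sacrifice at 2, 10, 30 and 60 min. Stomach radioactivity is expressed as %ID per whole organ, mean (SD) of 5 animals.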

[2] = system: Blood; assay: Biodistribution in ddY mouse blood at 13.2 to 20.6 kBq, iv measured at 60 mins by gamma counting analysis; format: ADME, organism-based; details: in vivo, 1 h
Method in brief: (§2)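 Male ddY mice, 5 weeks old, received the 125I-labelled tracer (13.2–20.6 kBq) intravenously in the tail vein, in 100 µL saline containing ethanol. Animals were sacrificed at 2, 10, 30 and 60 min. Tissue radioactivity is expressed as %ID/g, mean (SD) of 5 animals.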

[3] = 1-Octanol-PBS buffer partition coefficient, log P of the compound at 0.37 MBq after 2 mins by gamma counting analysis; format: physicochemical
[4] = system: Brain; assay: Biodistribution in ddY mouse brain at 13.2 to 20.6 kBq, iv measured at 30 mins by gamma counting analysis; format: ADME, organism-based; details: in vivo, 0.5 h; method in brief: as §2
[5] = system: Brain; assay: Drug uptake in human brain at 92.5 kBq after 1 hr by autoradiographic analysis; format: ADME, tissue-based
[6] = system: Kidney; assay: Biodistribution in ddY mouse kidney at 13.2 to 20.6 kBq, iv measured at 10 mins by gamma counting analysis; format: ADME, organism-based; details: in vivo; method in brief: as §2
[7] = system: Stomach; assay: Biodistribution in ddY mouse stomach at 13.2 to 20.6 kBq, iv measured per organ at 10 mins by gamma counting analysis; format: ADME, organism-based; details: in vivo; method in brief: as §1
[8] = system: Brain; assay: Drug uptake in gray matter of alzheimer disease patient brain at 92.5 kBq after 1 hr by autoradiographic analysis; format: ADME, tissue-based; details: human, in vitro
Method in brief: (§3)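 Postmortem AD brain (person), 6 µm paraffin sections, deparaffinized in xylene and a graded ethanol series. Sections were incubated with the 125I tracer (92.5 kBq/100 µL) for 1 h at room temperature, then dipped in 50% EtOH for 2 h and rinsed in water. Imaging plates were exposed overnight. Adjacent sections were immunostained with AT8 (phospho-tau) and BC05 (Abeta1-42).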

[9] = system: Brain; assay: Drug uptake in white matter of alzheimer disease patient brain at 92.5 kBq after 1 hr by autoradiographic analysis; format: ADME, tissue-based; details: human, in vitro; method in brief: as §3
[10] = system: Liver; assay: Biodistribution in ddY mouse liver at 13.2 to 20.6 kBq, iv measured at 30 mins by gamma counting analysis; format: ADME, organism-based; details: in vivo, 0.5 h; method in brief: as §2
[11] = system: Kidney; assay: Biodistribution in ddY mouse kidney at 13.2 to 20.6 kBq, iv measured at 2 mins by gamma counting analysis; format: ADME, organism-based; details: in vivo; method in brief: as §2
[12] = system: Lung; assay: Biodistribution in ddY mouse lung at 13.2 to 20.6 kBq, iv measured at 60 mins by gamma counting analysis; format: ADME, organism-based; details: in vivo, 1 h; method in brief: as §2
[13] = system: Brain; assay: Biodistribution in ddY mouse brain at 13.2 to 20.6 kBq, iv measured at 60 mins by gamma counting analysis; format: ADME, organism-based; details: in vivo, 1 h; method in brief: as §2
[14] = system: Brain; assay: Ratio of drug level in ddY mouse brain at 13.2 to 20.6 kBq, iv measured at 2 mins to drug level in ddY mouse brain at 13.2 to 20.6 kBq, iv measured at 60 mins; format: ADME, organism-based; details: in vivo
Method in brief: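 Tail-vein injection of the 125I tracer (13.2–20.6 kBq, saline with ethanol) into male 5-week-old ddY mice. The ratio is brain uptake (%ID/g) at 2 min divided by brain uptake at 60 min, from groups of 5 animals.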

[15] = system: Lung; assay: Biodistribution in ddY mouse lung at 13.2 to 20.6 kBq, iv measured at 10 mins by gamma counting analysis; format: ADME, organism-based; details: in vivo; method in brief: as §2
[16] = system: Lung; assay: Biodistribution in ddY mouse lung at 13.2 to 20.6 kBq, iv measured at 2 mins by gamma counting analysis; format: ADME, organism-based; details: in vivo; method in brief: as §2
[17] = system: Blood; assay: Biodistribution in ddY mouse blood at 13.2 to 20.6 kBq, iv measured at 10 mins by gamma counting analysis; format: ADME, organism-based; details: in vivo; method in brief: as §2
[18] = system: Pancreas; assay: Biodistribution in ddY mouse pancreas at 13.2 to 20.6 kBq, iv measured at 30 mins by gamma counting analysis; format: ADME, organism-based; details: in vivo, 0.5 h; method in brief: as §2
[19] = system: Liver; assay: Biodistribution in ddY mouse liver at 13.2 to 20.6 kBq, iv measured at 10 mins by gamma counting analysis; format: ADME, organism-based; details: in vivo; method in brief: as §2
[20] = system: Kidney; assay: Biodistribution in ddY mouse kidney at 13.2 to 20.6 kBq, iv measured at 60 mins by gamma counting analysis; format: ADME, organism-based; details: in vivo, 1 h; method in brief: as §2
[21] = system: Intestine; assay: Biodistribution in ddY mouse intestine at 13.2 to 20.6 kBq, iv measured at 60 mins by gamma counting analysis; format: ADME, organism-based; details: in vivo, 1 h; method in brief: as §2
[22] = system: Spleen; assay: Biodistribution in ddY mouse spleen at 13.2 to 20.6 kBq, iv measured at 2 mins by gamma counting analysis; format: ADME, organism-based; details: in vivo; method in brief: as §2
[23] = system: Intestine; assay: Biodistribution in ddY mouse intestine at 13.2 to 20.6 kBq, iv measured at 10 mins by gamma counting analysis; format: ADME, organism-based; details: in vivo; method in brief: as §2
[24] = system: Pancreas; assay: Biodistribution in ddY mouse pancreas at 13.2 to 20.6 kBq, iv measured at 60 mins by gamma counting analysis; format: ADME, organism-based; details: in vivo, 1 h; method in brief: as §2
[25] = system: Brain; assay: Biodistribution in ddY mouse brain at 13.2 to 20.6 kBq, iv measured at 2 mins by gamma counting analysis; format: ADME, organism-based; details: in vivo; method in brief: as §2
[26] = system: Brain; assay: Biodistribution in ddY mouse brain at 13.2 to 20.6 kBq, iv measured at 10 mins by gamma counting analysis; format: ADME, organism-based; details: in vivo; method in brief: as §2
[27] = system: Intestine; assay: Biodistribution in ddY mouse intestine at 13.2 to 20.6 kBq, iv measured at 30 mins by gamma counting analysis; format: ADME, organism-based; details: in vivo, 0.5 h; method in brief: as §2
[28] = system: Blood; assay: Biodistribution in ddY mouse blood at 13.2 to 20.6 kBq, iv measured at 30 mins by gamma counting analysis; format: ADME, organism-based; details: in vivo, 0.5 h; method in brief: as §2
[29] = system: Heart; assay: Biodistribution in ddY mouse heart at 13.2 to 20.6 kBq, iv measured at 10 mins by gamma counting analysis; format: ADME, organism-based; details: in vivo; method in brief: as §2
[30] = system: Heart; assay: Biodistribution in ddY mouse heart at 13.2 to 20.6 kBq, iv measured at 60 mins by gamma counting analysis; format: ADME, organism-based; details: in vivo, 1 h; method in brief: as §2
[31] = system: Heart; assay: Biodistribution in ddY mouse heart at 13.2 to 20.6 kBq, iv measured at 2 mins by gamma counting analysis; format: ADME, organism-based; details: in vivo; method in brief: as §2
[32] = system: Spleen; assay: Biodistribution in ddY mouse spleen at 13.2 to 20.6 kBq, iv measured at 30 mins by gamma counting analysis; format: ADME, organism-based; details: in vivo, 0.5 h; method in brief: as §2
[33] = system: Pancreas; assay: Biodistribution in ddY mouse pancreas at 13.2 to 20.6 kBq, iv measured at 10 mins by gamma counting analysis; format: ADME, organism-based; details: in vivo; method in brief: as §2
[34] = system: Blood; assay: Biodistribution in ddY mouse blood at 13.2 to 20.6 kBq, iv measured at 2 mins by gamma counting analysis; format: ADME, organism-based; details: in vivo; method in brief: as §2
[35] = system: Intestine; assay: Biodistribution in ddY mouse intestine at 13.2 to 20.6 kBq, iv measured at 2 mins by gamma counting analysis; format: ADME, organism-based; details: in vivo; method in brief: as §2
[36] = system: Spleen; assay: Biodistribution in ddY mouse spleen at 13.2 to 20.6 kBq, iv measured at 10 mins by gamma counting analysis; format: ADME, organism-based; details: in vivo; method in brief: as §2
[37] = system: Liver; assay: Biodistribution in ddY mouse liver at 13.2 to 20.6 kBq, iv measured at 60 mins by gamma counting analysis; format: ADME, organism-based; details: in vivo, 1 h; method in brief: as §2
[38] = system: Liver; assay: Biodistribution in ddY mouse liver at 13.2 to 20.6 kBq, iv measured at 2 mins by gamma counting analysis; format: ADME, organism-based; details: in vivo; method in brief: as §2
[39] = system: Spleen; assay: Biodistribution in ddY mouse spleen at 13.2 to 20.6 kBq, iv measured at 60 mins by gamma counting analysis; format: ADME, organism-based; details: in vivo, 1 h; method in brief: as §2
[40] = system: Lung; assay: Biodistribution in ddY mouse lung at 13.2 to 20.6 kBq, iv measured at 30 mins by gamma counting analysis; format: ADME, organism-based; details: in vivo, 0.5 h; method in brief: as §2
[41] = system: Kidney; assay: Biodistribution in ddY mouse kidney at 13.2 to 20.6 kBq, iv measured at 30 mins by gamma counting analysis; format: ADME, organism-based; details: in vivo, 0.5 h; method in brief: as §2
[42] = system: Heart; assay: Biodistribution in ddY mouse heart at 13.2 to 20.6 kBq, iv measured at 30 mins by gamma counting analysis; format: ADME, organism-based; details: in vivo, 0.5 h; method in brief: as §2
[43] = system: Stomach; assay: Biodistribution in ddY mouse stomach at 13.2 to 20.6 kBq, iv measured per organ at 30 mins by gamma counting analysis; format: ADME, organism-based; details: in vivo, 0.5 h; method in brief: as §1
[44] = system: Pancreas; assay: Biodistribution in ddY mouse pancreas at 13.2 to 20.6 kBq, iv measured at 2 mins by gamma counting analysis; format: ADME, organism-based; details: in vivo; method in brief: as §2
[45] = system: Stomach; assay: Biodistribution in ddY mouse stomach at 13.2 to 20.6 kBq, iv measured per organ at 2 mins by gamma counting analysis; format: ADME, organism-based; details: in vivo; method in brief: as §1
[46] = system: Brain; assay: Ratio of drug level in ICR mouse brain at 2.6 to 3.3 MBq, iv measured at 2 mins to drug level in ICR mouse brain at 2.6 to 3.3 MBq, iv measured at 60 mins; format: ADME, organism-based; details: in vivo
[47] = system: Brain; assay: Ratio of drug level in mouse brain measured at 2.5 mins to drug level in mouse brain measured at 20 mins; format: ADME, tissue-based; details: in vivo

Drug uptake [1]: 3.56 %ID
Drug uptake [2]: 1.28 % ID/g
logP at 2 min [3]: 2.23
Drug uptake [4]: 0.68 % ID/g
Drug uptake [5]: Not Active
Drug uptake [6]: 7.28 % ID/g
Drug uptake [7]: 2.82 %ID
Drug uptake [8]: Active
Drug uptake [9]: Not Active
Drug uptake [10]: 14.9 % ID/g
Drug uptake [11]: 11.7 % ID/g
Drug uptake [12]: 1.39 % ID/g
Drug uptake [13]: 0.33 % ID/g
Ratio [14]: 9.94
Drug uptake [15]: 3.98 % ID/g
Drug uptake [16]: 7.39 % ID/g
Drug uptake [17]: 3.24 % ID/g
Drug uptake [18]: 1.67 % ID/g
Drug uptake [19]: 19.2 % ID/g
Drug uptake [20]: 2.26 % ID/g
Drug uptake [21]: 26.5 % ID/g
Drug uptake [22]: 3.48 % ID/g
Drug uptake [23]: 9.22 % ID/g
Drug uptake [24]: 0.89 % ID/g
Drug uptake [25]: 3.28 % ID/g
Drug uptake [26]: 1.61 % ID/g
Drug uptake [27]: 18.2 % ID/g
Drug uptake [28]: 1.88 % ID/g
Drug uptake [29]: 3.46 % ID/g
Drug uptake [30]: 1.12 % ID/g
Drug uptake [31]: 8.56 % ID/g
Drug uptake [32]: 2.66 % ID/g
Drug uptake [33]: 3.31 % ID/g
Drug uptake [34]: 3.83 % ID/g
Drug uptake [35]: 3.11 % ID/g
Drug uptake [36]: 3.69 % ID/g
Drug uptake [37]: 10.1 % ID/g
Drug uptake [38]: 17.4 % ID/g
Drug uptake [39]: 1.42 % ID/g
Drug uptake [40]: 2.2 % ID/g
Drug uptake [41]: 4.32 % ID/g
Drug uptake [42]: 2 % ID/g
Drug uptake [43]: 3.83 %ID
Drug uptake [44]: 5.4 % ID/g
Drug uptake [45]: 1.67 %ID
SMILES: CN(C)c1ccc(/C=C/c2nc3ccc([125I])cc3[nH]2)cc1

Ratio [46]: 5.38
SMILES: [11CH3]Nc1ccc(-c2ccc3ccccc3n2)cc1

Ratio [47]: 2.92
SMILES: [18F]CCC1CCN(c2ccn3c(n2)nc2ccccc23)CC1

From ChEMBL document CHEMBL2384977, “Synthesis and biological evaluation of novel styryl benzimidazole derivatives as probes for imaging of neurofibrillary tangles in Alzheimer's disease” (Bioorg Med Chem, 2013)
